Source: PubChem BioAssay
Sampled rows, rich in hits. Any-hit rate of the full collection: about 2.1%.
Autophagy HCS: modulators of autophagy | calls only at 10 µM (by protocol) | MEF GFP-LC3 puncta imaging; test concentration mostly 10 µM | 190,000 compounds, 0.98% hits;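 active means percentage of spot-positive cells more than 3 SD above its plate mean, without a fluorescence outlier flag or 80% toxicity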
Hsp70 activator: switches on Hsp70 transcription. HeLa Hsp70 promoter luciferase reporter, luminescence; scaled: vehicle 0, proteasome-inhibitor control 100%. activation, % at 10 µM. 200,000 compounds, 0.04% hits;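 active means activation above the mean across all tested compounds plus 3 SD, cutoff set per campaign, cut at about 5.5% in these data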
Dynein transport: dynein cargo transport inhibition. 3617.4 mouse cells, GR-EGFP nuclear translocation imaging; test concentration mostly 20 µM; stimulated with dexamethasone, 1 µM; stronger effect = lower value. z-score, hits read low. 220,000 compounds, 0.47% hits. AID 1381;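 active means plate z-score of nuclear minus cytoplasmic receptor signal below a set negative limit, without overly bright fluorescence or cell loss, cut at about -3.5 in these data, passing the limit was not always enough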;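 further: z-score of nuclear minus cytoplasmic ring GR-EGFP intensity difference per well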
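Medium: Induction medium lacking tetracycline, stripped serum | Probe or stimulus: 1.0 µM final dexamethasone stimulus | Schedule: 48 h induction, then 1 h compound, then 30 min agonist, 37 °C | Signal: Automated 10x imaging of fixed Hoechst-stained cells | Evaluation: Per-cell GR-EGFP intensity, nucleus versus surrounding cytoplasmic ring, well-averaged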
MT stabilize HCS: microtubule stabilization, imaging screen; 200,000 compounds, 0.83% hits; % tubulin-high responders, % at 10 µM; HeLa tubulin immunostaining HCS, 24 h; share of cells brighter than vehicle mean+2SD;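 active means plate Z-score above 3 for both tubulin-high and condensed-nucleus cell shares, with cell loss under 80%, at 10 µM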;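 further: anti alpha tubulin signal scored within the nucleus-defined area of each cell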
b-catenin transl: modulators of beta-catenin nuclear translocation | HeLa beta-catenin nuclear translocation, immunofluorescence imaging | nuclear translocation activity, % at 5 µM | 190,000 compounds, 0.3% hits | AID 1665;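 active means nuclear translocation activity above 50% at 5 µM, with a well cell count of 50 or more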;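 further: per-cell ratio of nuclear to cytoplasmic median beta-catenin stain intensity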
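Signal – beta-catenin immunofluorescence imaging with DAPI · Test system – human HeLa cell line · Dosing – 5 µM primary single dose, 0.1% DMSO, 0.02–20 µM confirmation series · Measure – % activation, nuclear-to-cytoplasmic median beta-catenin signal ratio per cell · Incubation – 24 h compound exposure at 37°C, 5% CO2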
Numbers stand for hits.

What do the screens show for `CCOC(=O)C(=O)Nc1ccc(F)cc1`?
Autophagy HCS: inactive; Hsp70 activator: inactive; Dynein transport: inactive; MT stabilize HCS: inactive

How did CN1c2ccsc2/C(=N/Nc2ccccc2)CS1(=O)=O do in these assays?
Autophagy HCS: active; Hsp70 activator: inactive; Dynein transport: inactive; MT stabilize HCS: inactive; b-catenin transl: inactive

How did Cc1ccnc(NC(c2cccnc2)c2ccc3cccnc3c2O)c1 (stereo not drawn) do in these assays?
Autophagy HCS: inactive; Hsp70 activator: inactive; Dynein transport: inactive; MT stabilize HCS: inactive; b-catenin transl: inactive

Results for O=C(CCC1CCCN(C(=O)c2ccco2)C1)NCc1ccccc1F (stereo not drawn) ?
Autophagy HCS: inactive; Hsp70 activator: inactive; Dynein transport: inactive; MT stabilize HCS: inactive; b-catenin transl: inactive

What do the screens show for `Nc1c(C(=O)Nc2ccc(F)cc2)sc(=S)n1-c1ccccc1F`?
Autophagy HCS: inactive; Hsp70 activator: inactive; Dynein transport: inactive; MT stabilize HCS: inactive; b-catenin transl: inactive

Results for CCC(=O)NC(c1cccs1)c1cc(Cl)c2cccnc2c1O (stereo not drawn) ?
Autophagy HCS: active; Hsp70 activator: inactive; Dynein transport: inactive; MT stabilize HCS: inactive; b-catenin transl: inactive

What do the screens show for `COc1ccc(-c2[nH]ncc2N=Nc2cc(C)cc(C)c2)cc1`?
Autophagy HCS: inactive; Hsp70 activator: inactive; Dynein transport: inactive; MT stabilize HCS: 16; b-catenin transl: inactive

What do the screens show for `Cc1ccc2nc(C)cc(Nc3ccc([N+](=O)[O-])cc3)c2c1`?
Autophagy HCS: active; Hsp70 activator: inactive; Dynein transport: inactive; MT stabilize HCS: inactive; b-catenin transl: inactive

What do the screens show for `CCC1=Nc2cc(C(=O)NCc3ccco3)ccc2Sc2ccccc21`?
Autophagy HCS: inactive; Hsp70 activator: inactive; Dynein transport: inactive; MT stabilize HCS: 24; b-catenin transl: 55

What do the screens show for `CN1CCCN(C(=O)c2cc(-c3cccc4ccccc34)nc3ccccc23)CC1`?
Dynein transport: inactive; b-catenin transl: inactive

How did Cc1ccc(-n2nnnc2SCC(=O)Nc2ncc(Cc3ccccc3Cl)s2)cc1 do in these assays?
Autophagy HCS: inactive; Hsp70 activator: inactive; Dynein transport: inactive; MT stabilize HCS: inactive; b-catenin transl: inactive

Results for Cc1onc(-c2ccccc2)c1C(=O)NCC(O)c1ccccc1 (stereo not drawn) ?
Dynein transport: inactive; b-catenin transl: inactive

What do the screens show for `COC(=O)/C(=C1/Oc2cc(C)oc(=O)c2S1)C(F)(F)F`?
Autophagy HCS: active; Hsp70 activator: inactive; Dynein transport: inactive; MT stabilize HCS: inactive; b-catenin transl: inactive

Results for COc1cccc(C2=NOC(C(=O)NCc3cccs3)C2)c1 (stereo not drawn) ?
Autophagy HCS: inactive; Hsp70 activator: inactive; Dynein transport: inactive; MT stabilize HCS: 21.9; b-catenin transl: 97.8

How did Cc1nn(-c2ccccc2)c2c1C(c1ccc(O)c(O)c1)N1C(=N2)C(Nc2ccccc2)=Nc2ccccc21 (stereo not drawn) do in these assays?
Autophagy HCS: active; Hsp70 activator: inactive; Dynein transport: inactive; MT stabilize HCS: inactive; b-catenin transl: inactive

Results for O=C(C1CCN(c2nnc(-n3cccc3)s2)CC1)N1CCN(Cc2ccc3c(c2)OCO3)CC1 ?
Autophagy HCS: inactive; Hsp70 activator: inactive; Dynein transport: inactive; MT stabilize HCS: inactive; b-catenin transl: inactive

Results for CC(C)N=C1NN=C(c2ccc(Cl)c(Cl)c2)CS1 ?
Autophagy HCS: inactive; Hsp70 activator: inactive; Dynein transport: inactive; MT stabilize HCS: inactive; b-catenin transl: inactive

How did CCOc1ccc(NC(=O)CN(C)CC(=O)Nc2ccc(Br)cc2F)cc1OCC do in these assays?
Autophagy HCS: inactive; Hsp70 activator: inactive; Dynein transport: inactive; MT stabilize HCS: inactive; b-catenin transl: inactive

Results for COc1ccc2c(C=O)cn(C)c2c1 ?
Autophagy HCS: active; Hsp70 activator: inactive; Dynein transport: inactive; MT stabilize HCS: inactive; b-catenin transl: inactive

Results for COc1ccccc1N1CCN(CCCC(=O)c2ccc(F)cc2)CC1 ?
Autophagy HCS: inactive; Hsp70 activator: inactive; Dynein transport: inactive; MT stabilize HCS: inactive; b-catenin transl: inactive

What do the screens show for `COc1c(C)cc(C(=O)C2CCCN(C(=O)c3ccc4cc[nH]c4c3)C2)cc1C` (stereo not drawn)?
Autophagy HCS: inactive; Hsp70 activator: inactive; Dynein transport: inactive; MT stabilize HCS: inactive; b-catenin transl: inactive

How did COC(=O)c1ccccc1NC(=O)CSc1ncn[nH]1 do in these assays?
Dynein transport: inactive; b-catenin transl: inactive

What do the screens show for `CCOc1ccc(NS(=O)(=O)c2cnc(Cl)c(Cl)c2)cc1`?
Autophagy HCS: inactive; Hsp70 activator: inactive; Dynein transport: inactive; MT stabilize HCS: 15.9; b-catenin transl: inactive

How did CC1CCC(C(C)C)C(OC(=O)C[n+]2cc(-c3ccc(Cl)cc3)n3c2CCCCC3)C1 (stereo not drawn) do in these assays?
Autophagy HCS: active; Hsp70 activator: inactive; Dynein transport: inactive; MT stabilize HCS: inactive; b-catenin transl: inactive

What do the screens show for `O=[N+]([O-])c1c(NCCCO)cc(N2CCN(Cc3ccc4c(c3)OCO4)CC2)c2nonc12`?
Autophagy HCS: inactive; Hsp70 activator: inactive; Dynein transport: inactive; MT stabilize HCS: inactive; b-catenin transl: inactive

What do the screens show for `CCN(CC)c1ccc(C=C(c2nnnn2-c2ccc(C)cc2)c2nnnn2-c2ccc(C)cc2)cc1`?
Autophagy HCS: active; Hsp70 activator: inactive; Dynein transport: inactive; MT stabilize HCS: inactive; b-catenin transl: inactive

What do the screens show for `Cc1cc(C)cc(NS(=O)(=O)c2cnc(Cl)c(Cl)c2)c1`?
Autophagy HCS: inactive; Hsp70 activator: inactive; Dynein transport: inactive; MT stabilize HCS: inactive; b-catenin transl: inactive

What do the screens show for `O=C(CSc1ccccn1)Nc1nc2ccccc2s1`?
Autophagy HCS: inactive; Hsp70 activator: inactive; Dynein transport: inactive; MT stabilize HCS: inactive

How did CCOc1ccc(/C=C/C(O)=C2/C(=O)NC3(C)CC2c2ccccc2O3)cc1OC (stereo not drawn) do in these assays?
Autophagy HCS: active; Hsp70 activator: inactive; Dynein transport: inactive; MT stabilize HCS: inactive

What do the screens show for `CC(C)c1ccc(NC(=O)CNS(=O)(=O)c2ccc(F)cc2)cc1`?
Autophagy HCS: inactive; Hsp70 activator: inactive; Dynein transport: inactive; MT stabilize HCS: inactive; b-catenin transl: inactive

How did CCn1c(/C=C/N(C(C)=O)c2ccccc2)[n+](CC)c2ccc(Cl)cc21 do in these assays?
Autophagy HCS: inactive; Hsp70 activator: inactive; Dynein transport: inactive; MT stabilize HCS: inactive; b-catenin transl: inactive

How did O=C1NC(=O)/C(=C/c2cccc([N+](=O)[O-])c2)N1 do in these assays?
Dynein transport: inactive; b-catenin transl: inactive

Results for O=C(CSCCOc1ccccc1)NCc1ccncc1 ?
Dynein transport: inactive; b-catenin transl: inactive

What do the screens show for `Cc1onc(-c2ccccc2)c1C(=O)Nc1sc2c(c1C#N)CCC(C)C2` (stereo not drawn)?
Autophagy HCS: inactive; Hsp70 activator: inactive; Dynein transport: inactive; MT stabilize HCS: 27.2; b-catenin transl: inactive
